Source: PubChem BioAssay
Sampled rows, rich in hits. Any-hit rate of the full collection: about 3.7%.
KCNK9 inh: human KCNK9 channel inhibition; Q9NPC2; HEK293 KCNK9, FluxOR thallium flux fluorescence; stronger effect = lower value; B-score at 10 µM; hit rate 1.2% among 310,000; AID 488922;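 active = ratio B-score over 3 SD below the library mean, with starting fluorescence within 5 SD of its mean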;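 note: negative B-score means less thallium flux so channel inhibition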
Target sequence (Q9NPC2 whole entry, looked up): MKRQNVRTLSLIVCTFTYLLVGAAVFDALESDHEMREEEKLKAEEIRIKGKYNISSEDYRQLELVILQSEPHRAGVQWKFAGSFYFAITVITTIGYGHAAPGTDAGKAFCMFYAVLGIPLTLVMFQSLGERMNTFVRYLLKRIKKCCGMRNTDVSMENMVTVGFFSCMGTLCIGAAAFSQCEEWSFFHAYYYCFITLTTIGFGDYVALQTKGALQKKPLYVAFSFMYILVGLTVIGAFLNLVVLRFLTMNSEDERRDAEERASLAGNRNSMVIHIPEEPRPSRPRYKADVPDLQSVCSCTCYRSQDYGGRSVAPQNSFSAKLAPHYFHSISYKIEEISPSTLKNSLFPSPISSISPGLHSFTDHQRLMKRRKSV
Kir21 block: Kir2.1 (mouse) channel inhibition; P35561; HEK293-Kir2.1, FluxOR thallium flux fluorescence; stronger effect = lower value; B-score at 10 µM; hit rate 0.85% among 310,000;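 active = fluorescence ratio B-score at or below minus 3 SD of library scores, with starting-brightness B-score within 2 SD, cut at about -4.2 in these data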;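 note: channel flux triggered by added potassium and thallium sulfate stimulus; B-score of peak minus minimum fluorescence over baseline after thallium stimulus; more negative B-score means stronger Kir2.1 block with less thallium influx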
hERG rescue: hERG (human) protection from proarrhythmic block; Q12809; CHO-hERG, FluxOR thallium flux, dofetilide IC70 present; activation (rescue from dofetilide block), less the hit threshold, % at 10 µM; hit rate 0.51% among 310,000; AID 1511;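 active = activation above the mean of controls blocked by dofetilide plus 5 SD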;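 note: thallium influx through hERG after potassium depolarization seen as dye fluorescence rise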
KCNQ1 pot: human KCNQ1 channel potentiation or activation. P51787. CHO-K1 KCNQ1, thallium flux FluxOR fluorescence; stronger effect = higher value. B-score at 10 µM. hit rate 0.35% among 310,000;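 active = fluorescence ratio B-score, a plate-corrected score, at least three library SD, with initial intensity B-score within 5 SD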
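Assay system: CHO-K1 cells stably expressing KCNQ1; Medium: assay buffer with matched DMSO; Also added: K+/Tl+ depolarizing stimulus; Dosing: single dose; Timing: dye 90 min, compound 20 min, room temperature; Measured by: kinetic FluxOR thallium fluorescence, 10-s 1-Hz baseline, 110-s post-stimulus read; Read-out: peak-minus-minimum fluorescence over initial fluorescence, negative-control normalized, B-scored.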
KCNK3 inh: human KCNK3 channel inhibition, primary screen; O14649; CHO-KCNK3 thallium flux, FluxOR fluorescence; stronger effect = lower value; B-score at 10 µM; hit rate 0.84% among 340,000;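 active = B-score under library mean minus 4 SD, starting fluorescence ratio at most library mean plus 5 SD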;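 note: more negative B-score means stronger inhibition of thallium flux through KCNK3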
KCNQ1 block: inhibitors of human KCNQ1 potassium channel; P51787; CHO-K1 KCNQ1, FluxOR thallium flux fluorescence; stronger effect = higher value; B-score at 10 µM; hit rate 1.3% among 310,000; AID 2642;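 active = compounds whose thallium flux B-score, printed positive for inhibition, exceeds three library SD while starting fluorescence stays within three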;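 note: channel opened by potassium depolarization with thallium stimulus after 20 min compound exposure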
An asterisk follows results filed as active; i = inactive; . = no result shown.

SMILES	KCNK9 inh	Kir21 block	hERG rescue	KCNQ1 pot	KCNK3 inh	KCNQ1 block
CC(C)(C)c1ccc(C(=O)Nc2ccc(Oc3cccnc3)nc2)cc1	i	-1.1	-6	i	i	i
COc1cccc(CN2CCCC(C(=O)c3ccc4c(c3)OCO4)C2)c1OC (stereo unspecified)	i	-0.12	-6	i	i	i
O=C(CSc1nc2ccccc2s1)N1c2ccccc2Sc2ccc(Cl)cc21	i	-1.1	-7	i	i	i
COc1ccc(NC(=S)NC(=O)c2csnn2)cc1	i	-0.43	16*	24*	i	i
Cc1ccc(CN2CCSc3ccc(C(=O)NCc4ccco4)cc32)cc1	-7.1*	-1.6	-10	i	i	i
CN(C)CCNC(=O)COc1ccc(C23CC4CC(CC(C4)C2)C3)cc1	i	-6.5*	-24	i	i	i
Cc1ccc2cc(C)c(SCC(=O)NCC3CCCO3)nc2c1 (stereo unspecified)	i	-4.3*	-6	i	i	i
O=C(c1cccc(S(=O)(=O)N2CCc3ccccc32)c1)N1CCN(c2ccccc2)CC1	.	.	.	.	-8.9*	.
O=Cc1cc(N=Nc2ccccc2Cl)ccc1O	i	0.99	-20	11*	i	i
O=C(CCc1ccccc1)NC(=S)Nc1ccccc1Br	i	0.48	5.0*	i	i	i
COc1ccc(N2CCN(C(=O)c3cc([N+](=O)[O-])ccc3N3CCN(CCO)CC3)CC2)cc1	i	0.04	-6	i	i	i
COc1ccc(NC(=O)c2sccc2OS(=O)(=O)N(C)C)cc1	i	0.4	-2	i	i	i
Cc1ccc(C(=O)NCCNS(=O)(=O)c2ccccc2[N+](=O)[O-])cc1	i	0.77	-10	i	i	i
COC(=O)CNC(c1ccccc1)c1cc(Br)ccc1NS(=O)(=O)c1ccccc1 (stereo unspecified)	-6.6*	-0.06	-7	i	i	i
O=C(CC(=O)c1cc(Cl)ccc1O)c1ccccc1	i	-1	-3	18*	i	i
N#CC1=C(N)SC(N)=C(C#N)C1Cc1ccccc1	i	-0.79	-13	i	i	9*
O=[N+]([O-])c1ccc(NC(=S)NCCc2ccc(F)cc2)cc1	i	-5.2*	-49	i	i	6*
CC(=O)c1cccc(NC(=S)NCCCCc2ccccc2)c1	i	-1.4	-9	i	i	6*
O=C(NCCc1c[nH]c2ccccc12)c1ccc(Br)o1	.	.	.	.	i	.
COc1cc(/C=N/N=C(N)N)ccc1OCc1ccc(Cl)cc1	i	-8.2*	-32	i	i	13*
Nc1nnc(SCc2ccc([N+](=O)[O-])cc2)s1	i	-2.4	-10	i	i	i
COc1ccccc1CNC(c1ccccc1)c1ccccc1	i	-2.8	-13	i	i	i
Nc1cc2c(cc1[N+](=O)[O-])OCCOCCOCCO2	i	0.75	6.4*	i	i	i
O=C(NCCS(=O)(=O)c1ccc(Br)cc1)c1ccccc1	i	-1.6	-2	i	i	i
Cc1ccc(NS(=O)(=O)c2cccc(C(=O)NCC(c3ccco3)N3CCCC3)c2)cc1 (stereo unspecified)	.	.	.	.	i	.
SMILES	KCNK9 inh	Kir21 block	hERG rescue	KCNQ1 pot	KCNK3 inh	KCNQ1 block
CCOc1ccc(C(=O)N2CCc3cc(OC)c(OC)cc3C2)cc1OCC	i	-0.01	-16	i	i	i
Cc1ccc(S(=O)(=O)c2cccc(S(=O)(=O)N3CCOCC3)c2)cc1S(=O)(=O)N1CCOCC1	i	2.1	-12	i	i	i
COc1ccc(OC)c(S(=O)(=O)NC2CC(=O)N(c3cccc(F)c3)C2)c1 (stereo unspecified)	i	-0.64	-15	i	i	i
CCSc1cc(N2CCCC2)nc(-c2ccc(C)cc2)n1	i	1.6	1	i	i	i
c1ccc2c(c1)[nH]c1c(N3CCSCC3)ncnc12	.	.	.	.	-9.7*	.
COc1ccccc1CN1CCC(n2nccc2NC(=O)CCc2ccccc2)CC1	i	-0.29	-8	i	i	i
OC(CNCCc1ccc(C(F)(F)F)cc1)COC(c1ccccc1)c1ccccc1 (stereo unspecified)	i	-7.9*	-27	i	i	i
CCc1ccc(S(=O)(=O)NCCc2cn3ccc(C)cc3n2)s1	i	-8.8*	-7	i	i	i
O=C(NC(=S)N1CCc2ccccc21)c1ccccc1Cl	i	-0.57	31*	24*	i	i
CC(C)(C)C1=CC(O)(c2ccccc2)C=C(C(C)(C)C)C1=O	i	-1.8	-13	i	i	8*
Cc1ccc(C(C[N+](=O)[O-])c2c(C)[nH]n(-c3ccccc3)c2=O)cc1 (stereo unspecified)	i	-12*	-13	i	i	i
CC(C)(C)C1CCC2(CC1)CC(=O)c1ccccc1O2 (stereo unspecified)	i	1.2	-6	i	i	i
COc1ccc(NC(=O)CN(C)C(=O)c2cc(-c3ccccc3)nc3ccccc23)cc1	i	-1.2	-13	i	i	i
COc1cc(C(C)=O)ccc1OCC(=O)Nc1ccc(C)c(S(=O)(=O)N2CCCCCC2)c1	.	.	.	.	i	.
COc1ccc(C(=O)/C=C/Nc2ccc(S(N)(=O)=O)cc2)cc1OC	i	0.61	-7	i	i	i
CN(c1ccccc1)S(=O)(=O)c1cccc(NC(=O)c2ccc(Cl)c([N+](=O)[O-])c2)c1	.	.	.	.	-11*	.
Fc1ccc2nc(Nc3nc4c(F)cccc4s3)sc2c1	i	1.4	0	46*	i	i
O=C(CN(C(=O)CNC(=O)c1ccco1)c1ccc(F)cc1)NC1CCCC1	i	-0.39	-6	i	i	i
O=c1oc2cc(O)ccc2cc1S(=O)(=O)c1ccccc1	i	-0.41	-9	i	i	i
COCCN(CCOC)Cc1c(O)ccc2c3c(c(=O)oc12)CCC3	-7.1*	-1.1	-7	i	i	i
Cc1ccc(Oc2nnc(-c3ccc(C)cc3)c3ccccc23)cc1	i	-0.47	-6	i	i	i
COc1ccc(CN2C(=O)c3ccccc3C(/C=N\OCc3ccc(F)cc3)C2=O)cc1 (stereo unspecified)	i	0.26	-13	i	i	10*
COc1ccc(CC(=O)Nc2nc(C(C)(C)C)cs2)cc1	i	-8.2*	1	i	i	i
N#Cc1cc([N+](=O)[O-])ccc1N1CCCC1	i	-1.1	-2	i	i	i
COc1ccc(-c2csc(NC(=O)c3ccccc3Br)c2C(=O)O)cc1	i	1.1	-11	i	i	i
